According to ChEMBL document CHEMBL1134845, “Syntheses and biological activities of a novel group of steroidal derived inhibitors for human Cdc25A protein phosphatase” (J Med Chem, 2001):

B1: M-phase inducer phosphatase 1 (Homo sapiens), P30304 (protein)
chain: MELGPEPPHRRRLLFACSPPPASQPVVKALFGASAAGGLSPVTNLTVTMDQLQGLGSDYEQPLEVKNNSNLQRMGSSESTDSGFCLDSPGPLDSKENLENPMRRIHSLPQKLLGCSPALKRSHSDSLDHDIFQLIDPDENKENEAFEFKKPVRPVSRGCLHSHGLQEGKDLFTQRQNSAPARMLSSNERDSSEPGNFIPLFTPQSPVTATLSDEDDGFVDLLDGENLKNEEETPSCMASLWTAPLVMRTTNLDNRCKLFDSPSLCSSSTRSVLKRPERSQEESPPGSTKRRKSMSGASPKESTNPEKAHETLHQSLSLASSPKGTIENILDNDPRDLIGDFSKGYLFHTVAGKHQDLKYISPEIMASVLNGKFANLIKEFVIIDCRYPYEYEGGHIKGAVNLHMEEEVEDFLLKKPIVPTDGKRVIVVFHCEFSSERGPRMCRYVRERDRLGNEYPKLHYPELYVLKGGYKEFFMKCQSYCEPPSYRPMHHEDFKEDLKKFRTKSRTWAGEKSKREMYSRLKKL

Key:
SF-268 = assay: Growth inhibitory activity was determined against SF-268 cancer cell line of CNS cancer; assay type: functional; conditions: Homo sapiens
Outline: (§1)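 NCI 60 human tumour cell line screen run at the National Cancer Institute. Cell growth and viability read with the protein stain sulforhodamine B, which binds basic amino acids of cells left attached after washing. […] MG MID is the mean GI50 calculated over all panels.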

UO-31 [1] = assay: Growth inhibitory activity was determined against UO-31 cancer cell line of Renal cancer; assay type: functional; conditions: Homo sapiens; outline: as §1
OVCAR-3 [2] = assay: Growth inhibitory activity was determined against OVCAR-3 cancer cell line of Ovarian cancer; assay type: functional; conditions: Homo sapiens; outline: as §1
BT-549 (Homo sapiens) = assay: Growth inhibitory activity was determined against BT-549 cancer cell line of Breast cancer; conditions: Homo sapiens, BT-549
SK-MEL-5 = assay: Growth inhibitory activity was determined against SK-MEL-5 cancer cell line of melanoma; assay type: functional, Homo sapiens; conditions: Homo sapiens, SK-MEL-5; outline: as §1
NCI-H522 = assay: Growth inhibitory activity was determined against NCI-H522 cancer cell line of non-small cell lung cancer; assay type: functional; conditions: Homo sapiens; outline: as §1
A549 = assay: Growth inhibitory activity was determined against A549/ATCC cancer cell line of non-small cell lung cancer; assay type: functional, Homo sapiens; conditions: Homo sapiens, A549; outline: as §1
T47D = assay: Growth inhibitory activity was determined against T-47D cancer cell line of Breast cancer; assay type: functional, Homo sapiens; conditions: Homo sapiens, T47D; outline: as §1
PC-3 = assay: Growth inhibitory activity was determined against PC-3 cancer cell line of Prostate cancer; assay type: functional; conditions: Homo sapiens; outline: as §1
SN12C [3] = assay: Growth inhibitory activity was determined against SN12C cancer cell line of Renal cancer; assay type: functional; conditions: Homo sapiens; outline: as §1
SF-539 = assay: Growth inhibitory activity was determined against SF-539 cancer cell line of CNS cancer; assay type: functional; conditions: Homo sapiens; outline: as §1
786-0 [4] = assay: Growth inhibitory activity was determined against 786-0 cancer cell line of Renal cancer; assay type: functional; conditions: Homo sapiens; outline: as §1
HT-29 [5] = assay: Inhibition of colon cancer in HT-29 cancer cell lines; assay type: functional; conditions: Homo sapiens
Outline: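 Soft agar clonogenic assay of anchorage-independent growth, using HT-29 colon and A549 lung adenocarcinoma cells. The value is the compound concentration that cut colony number to 50% of control.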

U-251 = assay: Growth inhibitory activity was determined against U-251 cancer cell line of CNS cancer; assay type: functional; conditions: Homo sapiens; outline: as §1
COLO 205 = assay: Growth inhibitory activity was determined against COLO 205 cancer cell line colon cancer; assay type: functional, Homo sapiens; conditions: Homo sapiens, COLO 205; outline: as §1
LOX IMVI = assay: Growth inhibitory activity was determined against LOX IMVI cancer cell line of melanoma; assay type: functional, Homo sapiens; conditions: Homo sapiens, LOX IMVI; outline: as §1
OVCAR-8 [6] = assay: Growth inhibitory activity was determined against OVCAR-8 cancer cell line of Ovarian cancer; assay type: functional; conditions: Homo sapiens; outline: as §1
HCC 2998 = assay: Growth inhibitory activity was determined against HCC2998 cancer cell line colon cancer; assay type: functional, Homo sapiens; conditions: Homo sapiens, HCC 2998; outline: as §1
NCI-H23 = assay: Growth inhibitory activity was determined against NCI-H23 cancer cell line of non-small cell lung cancer; assay type: functional, Homo sapiens; conditions: Homo sapiens, NCI-H23; outline: as §1
OVCAR-3 [7] = assay: Growth inhibitory activity was determined against OVCAR-3 cancer cell lines of Ovarian cancer; assay type: functional; conditions: Homo sapiens; outline: as §1
OVCAR-8 [8] = assay: Growth inhibitory activity was determined against OVCAR-8 cancer cell lines of Ovarian cancer; assay type: functional; conditions: Homo sapiens; outline: as §1
NCI/ADR-RES = assay: Growth inhibitory activity was determined against NCI/ADR-RES cancer cell line of Breast cancer; assay type: functional, Homo sapiens; conditions: Homo sapiens, NCI/ADR-RES; outline: as §1
786-0 [9] = assay: Growth inhibitory activity was determined against 786-0 cancer cell line of renal cancer; assay type: functional; conditions: Homo sapiens; outline: as §1
[10] = biological target: Receptor-type tyrosine-protein phosphatase C, CD45 (Homo sapiens) (UniProt P08575); assay: Inhibitory activity tested against human CD45 (receptor-type tyrosine-protein phosphatase C)
Sequence of Receptor-type tyrosine-protein phosphatase C, CD45 (Homo sapiens) (P08575 whole entry, looked up): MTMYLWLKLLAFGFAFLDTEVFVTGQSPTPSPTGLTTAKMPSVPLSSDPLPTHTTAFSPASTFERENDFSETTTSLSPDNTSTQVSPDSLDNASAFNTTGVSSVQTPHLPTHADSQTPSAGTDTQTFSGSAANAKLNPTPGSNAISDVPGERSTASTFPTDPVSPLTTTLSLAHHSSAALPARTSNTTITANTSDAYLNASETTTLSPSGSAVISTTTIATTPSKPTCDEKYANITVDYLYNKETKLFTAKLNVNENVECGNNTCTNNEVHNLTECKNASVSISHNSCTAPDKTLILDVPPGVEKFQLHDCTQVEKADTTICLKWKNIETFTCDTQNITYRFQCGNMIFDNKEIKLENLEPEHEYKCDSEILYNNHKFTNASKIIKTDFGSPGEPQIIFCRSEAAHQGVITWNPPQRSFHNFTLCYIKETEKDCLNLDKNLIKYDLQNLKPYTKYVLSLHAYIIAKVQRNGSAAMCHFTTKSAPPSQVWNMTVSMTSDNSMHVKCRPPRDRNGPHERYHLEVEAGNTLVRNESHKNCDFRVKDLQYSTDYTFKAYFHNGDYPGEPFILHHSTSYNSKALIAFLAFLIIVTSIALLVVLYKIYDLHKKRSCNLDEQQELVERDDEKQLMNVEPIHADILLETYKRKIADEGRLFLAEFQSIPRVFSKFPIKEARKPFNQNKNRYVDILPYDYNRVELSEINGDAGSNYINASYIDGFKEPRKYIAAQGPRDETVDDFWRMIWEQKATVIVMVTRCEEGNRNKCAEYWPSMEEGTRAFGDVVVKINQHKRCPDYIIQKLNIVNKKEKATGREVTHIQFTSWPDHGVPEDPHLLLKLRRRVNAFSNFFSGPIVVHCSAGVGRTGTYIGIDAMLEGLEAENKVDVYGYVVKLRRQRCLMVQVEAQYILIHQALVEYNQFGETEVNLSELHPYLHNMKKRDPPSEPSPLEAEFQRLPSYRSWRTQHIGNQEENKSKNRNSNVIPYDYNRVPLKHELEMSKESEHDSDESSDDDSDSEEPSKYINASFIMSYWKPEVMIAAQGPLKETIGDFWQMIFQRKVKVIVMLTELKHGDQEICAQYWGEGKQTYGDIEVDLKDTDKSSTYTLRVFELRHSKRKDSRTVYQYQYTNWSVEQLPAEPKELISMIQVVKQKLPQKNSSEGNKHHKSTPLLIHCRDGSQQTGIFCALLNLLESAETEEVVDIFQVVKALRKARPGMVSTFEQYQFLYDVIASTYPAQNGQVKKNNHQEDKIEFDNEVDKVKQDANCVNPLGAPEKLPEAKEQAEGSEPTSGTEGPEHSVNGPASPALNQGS

[11] = biological target: T1, M-phase inducer phosphatase 1 (Homo sapiens, UniProt P30304); assay: (§2) Inhibitory activity tested against cell division cycle 25A (assay using p-nitro phenyl phosphate (pNPP) as substrate)
T1 sequence (P30304 whole entry): B1 chain

[12] = biological target: T1, M-phase inducer phosphatase 1; assay: (§3) Inhibitory activity tested against cell division cycle 25A (assay using fluorescein diphosphate (FDP) as substrate)
Outline: (§4)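 Recombinant human GST-Cdc25A fusion protein, each batch calibrated so that FDP was dephosphorylated linearly over 20 min. Fluorescein diphosphate was the substrate. Reactions ran 15 min at 25 °C in the dark and were stopped with sodium orthovanadate. IC50 came from at least two independent runs, each in triplicate.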

HT-29 [13] = assay: Growth inhibitory activity was determined against HT-29 cancer cell line colon cancer; assay type: functional, Homo sapiens; conditions: Homo sapiens, HT-29; outline: as §1
UO-31 [14] = assay: Growth inhibitory activity was determined against UO-31 cancer cell line of renal cancer; assay type: functional; conditions: Homo sapiens; outline: as §1
SN12C [15] = assay: Growth inhibitory activity was determined against SN12C cancer cell line of renal cancer; assay type: functional; conditions: Homo sapiens; outline: as §1
[16] = biological target: Receptor-type tyrosine-protein phosphatase C, CD45 (Homo sapiens) (UniProt P08575); assay: Inhibitory activity tested against human CD45 receptor-type tyrosine-protein phosphatase C
[17] = biological target: T2, M-phase inducer phosphatase 1 (Homo sapiens) (UniProt P30304); assay: as §3
T2 sequence (whole entry): B1 chain
Outline: as §4, with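 “orthovanadate. Fluorescein monophosphate was read at 485 nm excitation and 530 nm emission.” for “orthovanadate.”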

[18] = biological target: T2, M-phase inducer phosphatase 1 (Homo sapiens); assay: as §2
[19] = substrate: C=C(CCCCC#N)[C@H]1CC[C@]2(C)[C@@H]([C@H](C)CCCC(C)C)CC[C@H]2[C@@H]1CC(=O)O
[20] = substrate: C=C(CCCCC#N)[C@H]1CC[C@]2(C)[C@@H]([C@H](C)CCCC(C)C)CC[C@H]2[C@@H]1CC(=O)O; remark: listed apart in the source
[21] = substrate: C=C(CCCCC#N)[C@H]1CC[C@]2(C)[C@@H]([C@H](C)CCCC(C)C)CC[C@H]2[C@@H]1CC(=O)O; conditions: 2.5 uM
[22] = substrate: C=C(CCCCC#N)[C@H]1CC[C@]2(C)[C@@H]([C@H](C)CCCC(C)C)CC[C@H]2[C@@H]1CC(=O)O; remark: listed apart in the source
[23] = substrate: C=C(CCCCC#N)[C@H]1CC[C@]2(C)[C@@H]([C@H](C)CCCC(C)C)CC[C@H]2[C@@H]1CC(=O)O; conditions: 5 uM
[24] = substrate: C=C(CCCCC#N)[C@H]1CC[C@]2(C)[C@@H]([C@H](C)CCCC(C)C)CC[C@H]2[C@@H]1CC(=O)O; remark: listed apart in the source
[25] = substrate: C=C(CCCCC#N)[C@H]1CC[C@]2(C)[C@@H]([C@H](C)CCCC(C)C)CC[C@H]2[C@@H]1CC(=O)O; conditions: 1.25 uM
[26] = substrate: C=C(CCCCC#N)[C@H]1CC[C@]2(C)[C@@H]([C@H](C)CCCC(C)C)CC[C@H]2[C@@H]1CC(=O)O; conditions: 0.625 uM

Row | Molecule | GI50 (SF-268) [µM] | GI50 (OVCAR-3 [2]) [µM] | GI50 (BT-549 (Homo sapiens)) [µM] | GI50 (SK-MEL-5) [µM] | GI50 (NCI-H522) [µM] | GI50 (A549) [µM] | GI50 (T47D) [µM] | GI50 (PC-3) [µM] | GI50 (SF-539) [µM] | GI50 (U-251) [µM] | GI50 (COLO 205) [µM] | GI50 (LOX IMVI) [µM] | GI50 (OVCAR-8 [6]) [µM] | GI50 (HCC 2998) [µM] | GI50 (NCI-H23) [µM] | GI50 (NCI/ADR-RES) [µM] | GI50 (786-0 [9]) [µM] | GI50 (HT-29 [13]) [µM] | GI50 (UO-31 [14]) [µM] | GI50 (SN12C [15]) [µM] | other results
1 | CC(C)CCC[C@@H](C)[C@H]1CC[C@H]2[C@@H]3CC(=O)O[C@](C)(CCCCC#N)[C@H]3CC[C@]12C | > 25 | 4.73 | 5.89 | 5.1 | > 25 | 5.51 | 4.92 | 5.51 | 5.17 | 5.04 | 4.75 | 5.35 | 5.19 | 4.71 | 5.63 |  |  |  |  |  | GI50 (UO-31 [1]): 0.47 µM; GI50 (SN12C [3]): 4.38 µM; GI50 (786-0 [4]): 4.3 µM; GI50 (HT-29 [5]): 4.05 µM
2 | CC(C)CCC[C@@H](C)[C@H]1CC[C@H]2[C@@H]3CC(=O)O[C@](C)(CCCCC(=O)O)[C@H]3CC[C@]12C | > 25 |  | 4.19 | 9.69 | > 25 | 8.3 | 7.3 | 7.21 | 14.6 | 6.28 | 6.13 |  |  | 4.43 | 4.92 | 5.55 | 8.44 | 7.76 | 11 | 8.3 | GI50 (OVCAR-3 [7]): 5.78 µM; GI50 (OVCAR-8 [8]): 5.13 µM; IC50 [10]: > 100 µM; IC50 [11]: 11.6 µM; IC50 [12]: 5.1 µM
3 | CC(C)CCCC(C)[C@H]1CC[C@H]2[C@H](CC(=O)O)[C@@H]([C@@]3(C)CC[C@@H](CC#N)O3)CC[C@]12C (stereo not given in full) | 2.86 |  | 5.05 | 10.8 | 0.94 | 8.25 | 8.41 | 7.77 | 19.5 | 6.01 | 5.26 | 6.23 |  | 5.1 | 5.75 | 5.44 | 9.23 | 5.52 | 15.3 | 5.4 | GI50 (OVCAR-3 [7]): 5.66 µM; GI50 (OVCAR-8 [8]): 4.76 µM
4 | C=C(CCCCC#N)[C@H]1CC[C@]2(C)[C@@H]([C@H](C)CCCC(C)C)CC[C@H]2[C@@H]1CC(=O)O |  | 6.64 | 5.62 | 5.98 |  | 5.21 | 8.39 | 7.36 | 4.5 | 6.49 | 5.1 | 4.92 | 4.78 | 6.33 | 5.12 | 5.66 | 11.5 | 7.77 | 9.41 | 6.9 | IC50 [16]: 12.2 µM; IC50 [17]: 2.2 µM; IC50 [18]: 8.3 µM
5 | B1 |  |  |  |  |  |  |  |  |  |  |  |  |  |  |  |  |  |  |  |  | Km [19]: 23.1 µM; Km [20]: 32.3 µM; Vmax [21]: 3070; Km [22]: 37.4 µM; Vmax [23]: 632; Km [24]: 33.6 µM; Vmax [25]: 4260; Vmax [26]: 4610
